Experimental data gathered from unrelated publications.
Lines come from different studies, so protocols differ.
Target: Receptor-interacting serine/threonine-protein kinase 1 (RIPK1, Homo sapiens, UniProt Q13546)
Residues used in one study (Q13546 1-671): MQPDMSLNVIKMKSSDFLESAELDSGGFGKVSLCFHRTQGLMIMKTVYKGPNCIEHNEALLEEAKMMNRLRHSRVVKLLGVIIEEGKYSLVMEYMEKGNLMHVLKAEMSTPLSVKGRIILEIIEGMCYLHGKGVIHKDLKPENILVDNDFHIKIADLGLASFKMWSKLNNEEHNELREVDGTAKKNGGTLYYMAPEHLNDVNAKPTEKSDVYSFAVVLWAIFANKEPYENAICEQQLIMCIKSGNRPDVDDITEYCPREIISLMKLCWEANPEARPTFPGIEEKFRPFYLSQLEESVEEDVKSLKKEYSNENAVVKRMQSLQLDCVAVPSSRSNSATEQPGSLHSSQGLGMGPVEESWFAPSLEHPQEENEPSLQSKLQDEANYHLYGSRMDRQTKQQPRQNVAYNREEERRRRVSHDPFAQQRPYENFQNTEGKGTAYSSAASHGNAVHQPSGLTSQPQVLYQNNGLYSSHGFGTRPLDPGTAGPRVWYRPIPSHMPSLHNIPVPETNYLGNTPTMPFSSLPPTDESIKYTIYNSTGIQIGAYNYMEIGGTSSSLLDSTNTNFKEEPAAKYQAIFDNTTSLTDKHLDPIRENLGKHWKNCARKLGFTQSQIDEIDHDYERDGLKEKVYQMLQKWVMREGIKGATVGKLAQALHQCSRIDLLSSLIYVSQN

SMILES	read-out	method	tested at	remaining binding [%]
O=C(NCCCN1CCOCC1)c1ccc(Nc2nccc(-c3cc4ccccc4s3)n2)cc1	binding	competition with immobilised ligand	1 µM	65
CCN1CCN(Cc2ccc(C(=O)Nc3ccc(C)c(Oc4ccc5c(c4)CC(=O)N5)c3)cc2C(F)(F)F)CC1	binding	competition with immobilised ligand	1 µM	86
CCc1ccccc1C(=O)Nc1n[nH]c2c(C)c(F)c(C3C(C#N)=C(C)N(C)C(C)=C3C#N)cc12	cell-free assay	competition with immobilised ligand	1 µM	100
COc1cnc(Nc2cccc(S(N)(=O)=O)c2)nc1N1CCN(c2ccccc2)C(=O)C1	binding	competition with immobilised ligand	1 µM	100
CN(C)c1ncnc(-c2ccc3nc(Nc4cc(CN5CCN(C(=O)CC(F)(F)F)CC5)ccn4)[nH]c3c2)c1Cl	cell-free assay	competition with immobilised ligand	1 µM	93
Nc1ncc2c(n1)-c1c([nH]c3ccc(C#CC4CC4)cc13)CCCC2	binding	competition with immobilised ligand	1 µM	100
O=C(N1CCS(=O)(=O)CC1)N1C[C@H](c2ccc(OC(F)(F)F)cc2)C[C@H](c2nc(C3CC3)no2)C1	cell-free assay	competition with immobilised ligand	1 µM	100
c1cnn2ncc(-c3ccnc(N4CCC45COC5)n3)c2c1	binding	–	1 µM	83
c1cncc(-c2cccc(Nc3nccc(NC4CCCCC4)n3)c2)c1	binding	competition with immobilised ligand	10 µM	98
CCCCN(CCCC)C(=O)CN1C[C@@H](c2cc(OC)c3c(c2)OCO3)[C@H](C(=O)O)[C@H]1CC(C)(C)CCC	cell-free assay	competition with immobilised ligand	1 µM	100
CN(C)c1nccc(-c2cnn3ncccc23)n1	binding	–	1 µM	98
O=C1CCc2cc(Nc3cc(OC4CCOCC4)c([N+](=O)[O-])cc3Cl)ccc2N1	cell-free assay	competition with immobilised ligand	1 µM	100
C=CC(=O)N1CCC(C(=O)NCC(=O)N2CCN(c3nc(-c4cnc(N)nc4C(F)F)nc(N4CCOCC4)n3)CC2)CC1	binding	competition with immobilised ligand	1 µM	100
Cc1cnn2ncc(-c3ccnc(N(C)C)n3)c2c1	binding	–	1 µM	100
O=C(Nc1c[nH]nc1C(=O)NC1CCNCC1)c1cc(F)cc(F)c1	binding	competition with immobilised ligand	1 µM	100
O=C(c1ccc(Nc2nccc(-c3cc4ccccc4s3)n2)cc1)N1CCC(N2CCCC2)CC1	binding	competition with immobilised ligand	1 µM	23
N[C@@H]1CCN(c2nccc(-c3cnn4ncccc34)n2)C1	binding	–	1 µM	100
O=C(c1ccc(Nc2ncc(Cl)c(-c3cc4ccccc4s3)n2)cc1)N1CCC(N2CCCC2)CC1	binding	competition with immobilised ligand	1 µM	2.5
COc1cnc(Nc2cccc(S(N)(=O)=O)c2)nc1N1CCN(c2ccccc2)CC1	binding	competition with immobilised ligand	1 µM	100
